# An excerpt weighted towards active compounds, which were near 4.5% of everything screened.
# GPR7 antagonist = GPR7 receptor antagonists, primary screen, cell-based, fluorescence, single concentration; 290,000 compounds, 1.1% hits; Neuropeptides B/W receptor type 1 (Homo sapiens), P48145; AID 1861, 2009; inhibition, % at 4.4 µM; GPR7-expressing cells, fluorescence antagonist assay; in the data active means inhibition above about 16%, passing the limit was not always enough;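 further: cells stimulated with the agonist NPW; 0% = agonist with vehicle and 100% = vehicle without agonist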
# Target sequence (P48145 whole entry, looked up): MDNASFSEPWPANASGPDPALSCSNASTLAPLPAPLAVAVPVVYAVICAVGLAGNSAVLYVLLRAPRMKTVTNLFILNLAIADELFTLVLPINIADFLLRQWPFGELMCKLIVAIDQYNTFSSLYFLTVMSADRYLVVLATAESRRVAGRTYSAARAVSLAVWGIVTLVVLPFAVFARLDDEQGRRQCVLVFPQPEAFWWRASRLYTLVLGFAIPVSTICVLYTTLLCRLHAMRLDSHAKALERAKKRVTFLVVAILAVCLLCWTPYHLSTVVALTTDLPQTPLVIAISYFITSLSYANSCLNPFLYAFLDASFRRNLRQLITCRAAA
# OX1R antag-1 = antagonists of human orexin 1 receptor (OX1R) | 330,000 compounds, 1.8% hits | Orexin/Hypocretin receptor type 1 (Homo sapiens), O43613 | inhibition, % at 6.6 µM | OX1R-expressing cells, FRET antagonist read-out; in the data active means inhibition mostly above about 38%, no sharp cut-off; inactive means mostly below about 40%;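 further: 0% = agonist challenge alone and 100% = reference antagonist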
# OX1R antag-2 = OX1R (HCRTR1) antagonists, primary screen, fluorescence, CHO/OX1R cells, Fluo-8 calcium, orexin A | Fluo-8 calcium fluorescence | inhibition, % at 5 µM | Orexin/Hypocretin receptor type 1 (Homo sapiens), O43613 | AID 434989, 2010 | 330,000 compounds, 0.43% hits;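 active means inhibition above its plate's threshold, mean inhibition of all tested compounds on the plate plus 3 SD, cut at about 37% in these data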;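 further: 0% = orexin A challenge wells and 100% = SB-334867-A antagonist wells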
# TAAR1 antagonist = human TAAR1 antagonists, primary screen, Fluo-8 calcium fluorescence, CHO RD-HGA16 cells | inhibition, % at 3 µM | 360,000 compounds, 1.5% hits | Trace amine-associated receptor 1 (Homo sapiens), Q96RJ0 | antagonist;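 active means inhibition above a per-plate cutoff, the mean inhibition of test compounds on that plate plus 3 SD, cut at about 49% in these data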;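 further: 0% = DMSO plus EC80 beta-PEA response and 100% = DMSO alone without agonist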
# Target sequence (Q96RJ0 whole entry, looked up): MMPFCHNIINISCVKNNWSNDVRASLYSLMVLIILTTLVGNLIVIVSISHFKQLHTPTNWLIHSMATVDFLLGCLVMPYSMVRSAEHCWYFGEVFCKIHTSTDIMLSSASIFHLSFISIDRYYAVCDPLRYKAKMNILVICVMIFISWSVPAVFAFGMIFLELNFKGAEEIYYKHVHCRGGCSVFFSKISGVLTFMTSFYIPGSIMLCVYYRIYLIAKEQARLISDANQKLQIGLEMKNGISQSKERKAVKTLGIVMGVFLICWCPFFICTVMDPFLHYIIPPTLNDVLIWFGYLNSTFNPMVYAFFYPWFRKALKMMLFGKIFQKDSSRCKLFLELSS
#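 Assay system: RD-HGA16 CHO cells with stable hTAAR1 and Gα16 / Reagent: EC80 β-phenethylamine stimulus / Doses: 3 µM, single point / Timing: dye loading 75 min at 37 °C, then 30 min room temperature / Measured by: Fluo-8 intracellular calcium dye fluorescence, real-time kinetic reads / Controls: vehicle wells and EC80 agonist wells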
# TAAR1 agonist = human TAAR1 agonists, primary screen, Fluo-8 calcium fluorescence, CHO RD-HGA16 cells | Trace amine-associated receptor 1 (Homo sapiens), Q96RJ0 | 360,000 compounds, 0.99% hits | activation, % at 3 µM | vehicle wells 0%, saturating PEA agonist 100%;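 active means activation above the mean activation of all test compounds in the run plus 3 SD, cut at about 38% in these data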
#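 Test system: RD-HGA16 (CHO) cells co-expressing Gα16 and hTAAR1; dosing: one-point dosing at 3 µM (nominal); timing: 17-24 h seeding, 75 min 37 °C dye, 30 min RT; signal: kinetic Fluo-8 calcium fluorescence; read-out basis: % activation relative to PEA EC100 response; controls: DMSO and PEA EC100; replicates: n 1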
# CHO parental Ca = ATP-evoked calcium signal inhibitors, parental CHO, primary screen, counter-screen for OX1R antagonist project, cell-based, fluorescence, Fluo-8 calcium dye | 330,000 compounds, 0.63% hits | inhibition, % at 5.6 µM | parental CHO-K1, ATP-induced calcium, Fluo-8 fluorescence | AID 463079, 2010;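 active means inhibition above that plate's mean sample inhibition plus 3 SD, cut at about 26% in these data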;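 further: 0% = ATP-challenged DMSO wells and 100% = DMSO wells without ATP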
#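 Material: parental CHO cells / Compound: single nominal dose of 5.6 µM per compound / Signal: Fluo-8 fluorescence / Replicates: singlicate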
# Active calls of the source: *; . = no result given.
SMILES,GPR7 antagonist,OX1R antag-1,OX1R antag-2,TAAR1 antagonist,TAAR1 agonist,CHO parental Ca
COc1ccc(NC(=O)CCCSc2nc(-c3ccco3)cc(C(F)(F)F)n2)cc1OC,-8.0,65.8*,-9.7,16.9,18.1,-12.5
CCOC(=O)N1CCC(NC(=O)Cc2ccc(-n3c(=O)[nH]c4ccccc4c3=O)cc2)CC1,-8.7,.,.,.,.,.
O=C(COC(=O)c1cccc2c1C(=O)c1ccccc1C2=O)NC1CCCCC1,-5.8,21.7,-19.9,49.5*,6.7,-24.3
COc1cc(C(C)=O)ccc1OCC(=O)Nc1ccc(C)c(S(=O)(=O)N2CCCCCC2)c1,.,29.0,53.4*,76.6*,18.5,32.5*
O=CNc1cc(-c2ccsc2)cn2c(-c3ccccc3)cnc12,.,.,.,60.2*,8.4,.
Nn1cnnc1N/N=C/c1ccc(Cl)c([N+](=O)[O-])c1,-14.7,61.1*,-9.3,12.5,4.9,-25.7
O=C(NC1CCCC1)C(c1ccccc1)N(Cc1ccc2c(c1)OCO2)C(=O)Cc1cccs1 (centres undefined),9.9,58.8,-22.8,50.7*,16.6,-1.2
N=c1n(Cc2ccc(Cl)cc2)c2ccccc2n1CC(O)COc1ccccc1 (centres undefined),47.1*,6.9,74.5*,-3.5,33.9,71.6*
O=C(NCc1ccccn1)Nc1cc(Cl)cc(Cl)c1,25.2,7.6,2.6,3.2,11.8,28.5*
CNC(=O)c1c(NC(=O)c2cccc(C)c2)sc2c1CCC2,13.9,44.2*,-18.0,-16.1,3.0,-20.1
COc1cc(/C=C/C(=O)c2ccc(C)c([N+](=O)[O-])c2)cc(OC)c1O,-10.3,24.7,-8.0,14.1,44.7*,-27.2
COCCNC(=S)N(C)[C@H]1C[C@H]2c3[nH]c4c(-c5ccccc5)cccc4c3CCN2C[C@H]1[C@H](C)O,.,.,.,-5.9,3.3,.
C[C@H](CO)N1C[C@H](C)[C@@H](CN(C)C(=O)Nc2cccc(F)c2)OCc2cn(nn2)CCCC1=O,.,.,.,-7.2,1.6,.
C/C=C(\C)CN1CCC(n2nccc2NC(=O)CCCc2ccccc2)CC1,-0.1,.,.,-5.2,0.4,.
O=C(Nc1nc(-c2ccccc2)cs1)c1ccc2c(=O)n3c(nc2c1)CCCCC3,-13.0,51.1*,21.4,58.7*,14.8,15.3
COc1ccc(NC(=O)c2ccccc2[N+](=O)[O-])cc1,-5.0,16.0,-6.6,-6.5,0.9,1.3
COCc1c(C(=O)N2CCN(Cc3nc4ccccc4s3)CC2)oc2ccccc12,.,7.4,-8.9,19.1,18.8,-18.8
CCO[C@@H]1OC(C(=O)N2CCN(Cc3ccc4c(c3)OCO4)CC2)=C[C@H](c2ccc(Br)cc2)[C@H]1CCCO,-10.8,16.8,-7.1,48.8*,11.7,16.7
O=C(CNC(=O)OCc1ccccc1)NC(Cc1cnc[nH]1)C(=O)O (centres undefined),.,.,.,15.6,2.6,.
COC(=O)CNC(c1ccccc1)c1cc(Br)ccc1NC(=O)OCc1ccccc1 (centres undefined),-12.8,16.0,4.6,12.7,2.2,3.6
Cc1nc2c(Br)cc(Br)cc2cc1O,9.3,54.6*,-13.6,0.2,12.9,4.5
O=C(O)C(=Cc1cccc([N+](=O)[O-])c1)c1ccc(Cl)cc1,.,.,.,-0.1,-1.5,.
CC(=O)c1cccc(NC(=O)c2ccc(NC(=O)CCS(=O)(=O)c3cccs3)cc2)c1,-15.0,3.8,-20.1,51.5*,8.3,-18.4
Cc1cc(C)cc(N/C(N)=N/c2nc(C)cc(C)n2)c1,-1.5,8.5,20.0,23.9,39.1*,1.0
CCc1ccc(N2C(=O)CN(Cc3cc(OC)c(OC)c(OC)c3)C2=S)cc1,-12.2,17.5,-29.1,-8.0,7.9,-12.9
SMILES,GPR7 antagonist,OX1R antag-1,OX1R antag-2,TAAR1 antagonist,TAAR1 agonist,CHO parental Ca
C[C@@H]1ON(C)[C@H]2C[C@H]3c4cc(-c5ccc6c(c5)OCO6)ccc4CCN3C[C@@H]12,.,.,.,-11.1,0.1,.
CN(C)c1ccc(NC(=O)CSc2nnc(-c3cccs3)n2Cc2ccco2)cc1,4.2,47.0*,35.0,6.7,2.1,-18.4
Cc1csc(=O)n1CCC(=O)OCC(=O)Nc1cc(Cl)ccc1[N+](=O)[O-],.,52.8*,-18.3,-15.5,4.0,-7.5
Cc1ccc([C@H]2C(C(=O)O)=CC[C@@H](c3ccc(C)cc3)N2S(=O)(=O)c2ccc(C)cc2)cc1,.,40.5*,-0.9,-5.4,0.9,-33.5
CCC(C)NCCC(=O)Nc1ccc(Cl)c(S(=O)(=O)Nc2ccc(Cl)cc2)c1 (centres undefined),32.5*,12.4,0.1,23.4,1.7,-9.1
CCc1nc(SCC(=O)c2ccccc2)c2ccccc2n1,1.4,41.0,-53.8,18.9,14.8,-46.9
O=C1c2sc3nc4ccccc4n3c2C(=O)N1c1ccccc1Cl,0.8,64.0*,-25.2,14.8,10.1,-29.1
COc1cc2c(cc1OC)CN(c1ccc(-c3ccccc3OC)nn1)CC2,-14.5,34.5,-18.7,.,.,-5.5
O=c1cc(Nc2ccc3c(c2)OCCO3)[nH]c(=O)n1C1CCCCC1,8.3,11.9,-18.4,8.9,10.4,-17.5
Cc1cc(NC(=O)COC(=O)c2ccccc2Cl)no1,.,0.3,-16.4,-5.6,16.6,-6.5
Cc1cc(C)n(C(=O)c2cccc(S(=O)(=O)N3CCCC3)c2)n1,20.8*,21.5,-11.6,25.9,1.2,0.1
CC(SCC(=O)Nc1ccc(S(=O)(=O)N2CCCCC2)cc1)C(=O)O (centres undefined),18.6*,12.2,-5.7,-19.5,-3.5,-17.1
COc1ccc(C2=CC(=O)CC(C)(C)C2=O)cc1,.,.,.,-8.4,0.8,.
CCCS(=O)(=O)NC(=O)C1(C)CCCN(C(=O)c2cc(C)n(C(C)(C)C)n2)C1 (centres undefined),.,.,.,4.6,1.6,.
COc1ccc(N(C)S(=O)(=O)c2cccc(C(=O)OCC(=O)c3c(N)n(C)c(=O)n(C)c3=O)c2)cc1,.,12.5,20.4,73.3*,17.5,0.0
Cn1cc(Br)c(NS(=O)(=O)c2ccc(Cl)s2)n1,2.0,10.6,-15.3,-3.1,4.5,-13.5
CSc1cccc(NC(=O)C2CCN(S(=O)(=O)c3ccc(F)cc3)CC2)c1,10.7,11.2,9.6,42.6,17.5,0.1
NC(c1csc(Nc2ccc(C(=O)c3ccccc3)cc2)n1)C1CCCCC1 (centres undefined),.,.,.,41.4,45.6*,.
CCCCNc1c(-c2ccc(OC)c(SC(C)CC)c2)nc2ccc(Cl)cn12 (centres undefined),.,14.7,-18.1,22.9,7.1,-12.0

# Source: PubChem (The Scripps Research Institute Molecular Screening Center)
